# SKKanGAS inh – SKKanGAS growth inhibition. AID 1662. actives 1.3% (n = 300,000). inhibition, % at 7.5 µM. S. pyogenes SKKanGAS, kanamycin growth, BacTiter-Glo, 6 h;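 active = mean replicate score, as percent of positive control median, at least 50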;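 note: strain carries kanamycin resistance gene driven by streptokinase promoter and grows in 40 µg/ml kanamycin; loss of luminescence reflects streptokinase promoter inhibition or plain growth inhibition; 0% = median of DMSO wells and 100% = positive control at its reference dose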
# HGIII-sPLA2 inh – Inhibits HGIII-sPLA2 liposome hydrolysis, primary screen | inhibition, % at 12.2 µM | actives 0.56% (n = 370,000) | QFRET BODIPY PC-A2 liposome hydrolysis, fluorescence;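 active = inhibition above mean plus 3 SD of compounds lying within the high and low control bounds, cut at about 19% in these data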;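 note: 0% = median of test compound wells and 100% = no enzyme DMSO wells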
# Target sequence (Q9NZ20 whole entry, looked up): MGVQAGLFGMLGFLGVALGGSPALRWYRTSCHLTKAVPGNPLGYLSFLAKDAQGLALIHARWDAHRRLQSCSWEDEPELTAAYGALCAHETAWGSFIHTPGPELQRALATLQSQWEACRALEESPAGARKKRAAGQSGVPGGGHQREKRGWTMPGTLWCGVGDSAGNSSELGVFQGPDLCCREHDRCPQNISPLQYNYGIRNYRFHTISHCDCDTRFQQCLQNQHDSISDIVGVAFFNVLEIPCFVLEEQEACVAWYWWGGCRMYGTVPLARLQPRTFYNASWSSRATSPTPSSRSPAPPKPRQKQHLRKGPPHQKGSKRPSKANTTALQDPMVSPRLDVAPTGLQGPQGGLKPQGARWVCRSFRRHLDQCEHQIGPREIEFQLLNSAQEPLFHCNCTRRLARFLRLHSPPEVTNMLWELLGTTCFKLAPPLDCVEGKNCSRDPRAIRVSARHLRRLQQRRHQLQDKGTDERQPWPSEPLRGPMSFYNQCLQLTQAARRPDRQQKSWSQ
# Calb FLC – affects C. albicans growth with fluconazole. AID 1979. actives 0.57% (n = 300,000). growth inhibition, % (no concentration beside the values). C. albicans CaCi-2 (fluconazole-resistant clinical isolate) + fluconazole, Alamar Blue growth, 48 h;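 active = growth inhibition above about 58% in most replicates, limit read from the data, passing the limit was not always enough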;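 note: all wells also contain fluconazole at 8 µg/ml as a sub-toxic cotreatment; 0% = median of DMSO wells and 100% = median of geldanamycin control wells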
# ARFGAP1 inh – inhibits rat ARF GTPase activating protein 1. Q62848. Arfgap1-stimulated ARF1 GTP hydrolysis, GDP FP detection. inhibition, % at 16.5 µM. actives 0.26% (n = 360,000). AID 651572;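 active = inhibition above a per-plate limit, mean inhibition of low control wells plus 3 SD, cut at about 25% in these data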;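 note: 0% = DMSO wells with enzyme and 100% = wells lacking Arfgap1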
# Target sequence (Q62848 1-136 limits assumed): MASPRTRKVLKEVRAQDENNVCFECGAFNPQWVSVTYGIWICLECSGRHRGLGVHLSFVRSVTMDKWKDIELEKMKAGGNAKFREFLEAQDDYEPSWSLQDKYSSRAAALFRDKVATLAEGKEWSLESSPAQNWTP
#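 Assay system: Rat Arfgap1 GAP domain (His6, aa 1-136), purified enzyme | Buffer or medium: HEPES 25 mM pH 7.5, NaCl 150 mM, MgCl2, DTT | Schedule: GTP hydrolysis reaction 2 h at 25 °C | Signal: FP of antibody-bound GDP Alexa 633 tracer, ex 620/em 688 nm | Measure: Percent inhibition of Arfgap1-stimulated GTP hydrolysis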
# ASAP1 inh – blocks human ASAP1-stimulated Arf1 GTP hydrolysis. GDP FP detection. inhibition, % at 16.5 µM. actives 0.19% (n = 360,000); in the data active = inhibition above about 25%;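 note: 0% = vehicle with enzyme and substrate and 100% = no enzyme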
# sPLA2 confirm – human GIII-sPLA2 inhibition, confirmation. inhibition, % at 12.2 µM. actives 34% (n = 2,000). shares compounds with HGIII-sPLA2 inh. recombinant hGIII-sPLA2, BODIPY PC-A2 QFRET fluorescence;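 active = mean inhibition across triplicates above the hit cutoff set in the earlier primary screen, cut at about 19% in these data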;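 note: 0% = enzyme with DMSO and 100% = DMSO wells lacking enzyme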
# 535nm interf – optically interferes with 535nm fluorescence in sPLA2 counter-screen; actives 8.5% (n = 2,000); AID 743282; BODIPY FL product fluorescence interference, QFRET; shares compounds with HGIII-sPLA2 inh; inhibition, % at 12.2 µM;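 active = average inhibition above the solvent-only control mean plus 3 SD, cut at about 6% in these data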;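 note: 0% = DMSO with substrate plus product and 100% = DMSO with substrate alone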
# 535nm interf DR – 535nm optical interference dose response, HGIII-sPLA2 counter-screen | shares compounds with HGIII-sPLA2 inh | BODIPY FL product fluorescence interference, cell-free | IC50, µM | 240 tested, under 10 active | AID 743455;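 active = IC50 at or below 10 µM; inactive = IC50 above 10 µM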
# * hit, by the source's call; nt = no result given. Most compounds without a hit are left out; they make up all but 2.3% or so of the library.
SMILES,SKKanGAS inh,HGIII-sPLA2 inh,Calb FLC,ARFGAP1 inh,ASAP1 inh,sPLA2 confirm,535nm interf,others
COc1ccc(C2NCCc3c2[nH]c2ccccc32)cc1CSc1nc2ccccc2s1 (stereo unspecified),11,20*,37,9,8,-2,-4,
O=C(NCCCc1ccccc1)[C@H](Cc1c[nH]c2ccccc12)NC1(C(=O)NCCc2c[nH]c3ccccc23)CCC1,nt,-67,nt,nt,nt,nt,nt,
N=C(N)SCc1ccc(Cl)c2ccccc12,nt,45*,nt,9,-4,32*,-11,535nm interf DR=>122
COCCCNC(=O)C[C@H]1C[C@@]2(C(=O)OC)C(=C[C@H](C(C)C)O[C@@H]2C2CC2)N(Cc2ccccc2)C1=O,nt,5,nt,-1,9,nt,nt,
CCCC(=O)NC(c1ccc(N(C)C)cc1)c1ccc2cccnc2c1O (stereo unspecified),39,23*,92*,8,-1,25*,-5,
CC(=O)N(c1ccc(C(C)C)cc1)C1C=CS(=O)(=O)C1 (stereo unspecified),-10,8,-23,7,-17,nt,nt,
O=C(N/N=C/c1cccc(Br)c1)c1ccc(Br)cc1,-5,-1,24,23,11,nt,nt,
Cc1ccc2c(c1)C(=O)C(=O)N2Cc1ccc(C(F)(F)F)cc1,nt,30*,nt,0,6,26*,3,
C/C(=N\OCc1nc2ccccc2c(=O)n1/N=C/c1cc(C)cc([N+](=O)[O-])c1O)c1ccccc1,34,22*,-4,2,-1,33*,8.8*,
Cc1ccc2sc(C)[n+](CCC(C)S(=O)(=O)[O-])c2c1 (stereo unspecified),-4,20*,-6,-4,4,-4,0,
COc1ccc2c(c1)CC/C(=C\c1ccc(OC)c(Cn3cccn3)c1)C2=O,8,-13,-4,7,14,nt,nt,
COc1ccc2[nH]c3c(c2c1)CCN[C@]31C(=O)N(C)c2ccccc21,nt,-5,nt,nt,nt,nt,nt,
O=C1c2ccccc2-c2onc3ccc(N4CCCC4)c1c23,6,-43,79,-5,-1,nt,nt,
Cc1c(Cl)cccc1NC(=S)NC(=O)c1cncc(Br)c1,12,-2,-3,2,5,nt,nt,
CCOC(=O)C(=O)NNc1ccc(C)cc1,-2,21*,10,1,-6,2,1,
CC(=O)c1c(C)[nH]c(-c2ccccc2)c1C,2,28*,0,-3,11,11,2,
Cc1cccc(-c2nnc(SCc3cccc4ccccc34)n2-c2ccc(Cl)cc2)c1,nt,8,nt,nt,nt,nt,nt,
C[C@@H]1CCN(C2CC2)S(=O)(=O)c2c(cccc2N2CCC[C@@H]2C)O1,nt,1,nt,nt,nt,nt,nt,
COc1ccccc1Cc1c(-c2ccc(C)cc2)nc2ccc(C)cn12,nt,-6,nt,12,-4,nt,nt,
CCOC(=O)c1sc(=S)n(-c2ccccc2Cl)c1C,-6,-3,25,-5,-1,nt,nt,
NC(=O)C1(Nc2ccc(-c3ccc(Cl)cc3)cc2)CCCC1,nt,22*,nt,1,-2,11,-1,
COc1ccc(C(=O)NC(=S)Nc2ccc(N3CCN(C(C)=O)CC3)cc2)cc1[N+](=O)[O-],41,21*,8,1,5,10,-18,
Cc1ccc(NC(=S)NNC(=O)c2ccccc2O)c(C)c1,-3,49*,47,11,5,37*,-1,535nm interf DR=>122
Nn1c(SCC(=O)Nc2ccc(Br)cn2)nnc1-c1n[nH]c2c1CCC2,nt,5,nt,nt,nt,nt,nt,
CCC(C)NC(=S)N(CCc1ccccc1)Cc1cc2cc(OC)c(OC)cc2[nH]c1=O (stereo unspecified),22,20*,2,12,12,20*,-16,
SMILES,SKKanGAS inh,HGIII-sPLA2 inh,Calb FLC,ARFGAP1 inh,ASAP1 inh,sPLA2 confirm,535nm interf,others
C/C(=N\NC(=S)NC(C)C)c1ccc(Cl)c([N+](=O)[O-])c1,6,20*,9,7,-2,19*,5,
CCCCNC(=O)C[C@H]1C[C@@]2(C(=O)OC)C(=C[C@H](C3CCCC3)O[C@@H]2C)N(CCC2=CCCCC2)C1=O,nt,-5,nt,nt,nt,nt,nt,
CCOC(=O)[C@@]12CN(C(=O)OC(C)(C)C)CC=C1N(Cc1ccc(OC)cc1)C(=O)[C@H]2CC(=O)NCc1cccc2ccccc12,nt,-7,nt,nt,nt,nt,nt,
Cc1cc(NC(=O)CO/N=C/c2ccc3c(c2)OCO3)ccc1Br,-7,-5,-11,-2,0,nt,nt,
Nc1nc(-c2ccccc2)c(N=Nc2ccc(Cl)cc2)s1,11,19*,12,15,-8,34*,7.1*,
Cc1cccc(CN2CCSCCS2(=O)=O)c1,nt,7,nt,8,11,nt,nt,
CC(=O)N1CCN(c2ccc(NC(=S)NC(=O)c3ccc(C)c([N+](=O)[O-])c3)cc2)CC1,14,8,0,8,-10,nt,nt,
O=[N+]([O-])c1ccc(C2=NN(CCO)C(=Nc3ccc(OC(F)(F)F)cc3)SC2)cc1,28,20*,0,12,10,-1,-12,
CCOc1ccccc1NC(=O)CCCN1C(=S)NC(C)(C)CC1C (stereo unspecified),-1,22*,-20,2,-12,20*,-9,
CCC(=O)NC(=S)NNC(=O)c1ccc(OC)cc1,10,7,-6,6,3,nt,nt,
COc1ccc(-c2c([C@H]3[C@@H]4C=CCC[C@@]4(C)C(=O)N3Cc3ccccc3)ccc3ccccc23)cc1OC,31,-1,5,0,-3,nt,nt,
CSCc1cc(N(C)C)nc(SCc2ccc(Cl)c(Cl)c2)n1,-3,21*,-41,-7,5,-15,-14,
CC(C)C(N)c1csc(NC(=O)Nc2cccc(Cl)c2)n1 (stereo unspecified),nt,22*,nt,-1,13,8,-9,
COc1ccc(Cc2noc(-c3ccc([N+](=O)[O-])cc3)n2)cc1OC,6,21*,-2,-4,-2,1,-7,
CC1Nc2ncnc(N3CCN(c4ccccc4)CC3)c2N(Cc2ccc(Br)cc2)C1=O (stereo unspecified),20,1,3,2,3,nt,nt,
CC(=O)c1c(-c2ccccc2)[nH]c2ccccc12,-1,2,7,9,3,nt,nt,
CC(C)CC(N)c1csc(NC(=O)Nc2ccccc2C(C)C)n1 (stereo unspecified),nt,22*,nt,9,6,3,-21,
CC1(C)CC(=O)C(Sc2ccccc2)=C(O)C1,-16,-4,-9,9,4,nt,nt,
COCCCN(Cc1cc(OC)c(OC)c(OC)c1)C(=S)Nc1cccc(SC)c1,nt,15,nt,15,2,nt,nt,
